From ChEMBL document CHEMBL2311429, “Design, synthesis and crystallographic analysis of nitrile-based broad-spectrum peptidomimetic inhibitors for coronavirus 3C-like proteases” (Eur J Med Chem, 2013)
Active and inactive are the calls of the source. The rule behind the calls is not given here.

How the values were obtained:
[1] = molecular target: Replicase polyprotein 1ab (Severe acute respiratory syndrome-related coronavirus, UniProt P0C6X7); assay: Inhibition of SARS coronavirus 3C-like protease pretreated for 5 mins before substrate addition by fluorimetry
[2] = Inhibition of […] bronchitis virus 3C-like protease pretreated for 5 mins before substrate addition by fluorimetry
Outline: (§1)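 3CL protease (0.5-1 μM) preincubated 5 min with inhibitor (0.5-256 μM), then 35 μM fluorescent-protein substrate added; cleavage followed by fluorescence. IC50 from four-parameter logistic fit of activity versus inhibitor concentration.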

[3] = Inhibition of human coronavirus OC43 3C-like protease pretreated for 5 mins before substrate addition by fluorimetry; outline: as §1
[4] = Inhibition of human coronavirus HKU1 3C-like protease pretreated for 5 mins before substrate addition by fluorimetry; outline: as §1
[5] = molecular target: T1, Caspase-3 (Homo sapiens) (UniProt P42574); assay: Inhibition of caspase3 (unknown origin) using Ac-DEVD-pNA as substrate at 0.5 to 256 uM after 90 mins by spectrophotometry
T1 sequence (whole entry): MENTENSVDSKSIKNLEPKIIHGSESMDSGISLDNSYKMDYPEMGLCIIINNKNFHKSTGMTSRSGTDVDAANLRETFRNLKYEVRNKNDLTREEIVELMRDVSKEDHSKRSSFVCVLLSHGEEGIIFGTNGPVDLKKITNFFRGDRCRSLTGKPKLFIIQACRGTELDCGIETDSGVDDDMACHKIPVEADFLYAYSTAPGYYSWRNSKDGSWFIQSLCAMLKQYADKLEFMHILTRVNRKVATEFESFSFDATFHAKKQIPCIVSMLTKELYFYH

[6] = Inhibition of human coronavirus […] 3C-like protease pretreated for 5 mins before substrate addition by fluorimetry; design: species or system Human coronavirus 229E; outline: as §1

SMILES | IC50 [1] | IC50 [2] | IC50 [3] | IC50 [4] | inhibition [5] | IC50 [6]
Cc1cc(C(=O)N[C@@H](C)C(=O)N[C@H](C(=O)N[C@@H](CC(C)C)C(=O)N[C@H](C#N)CCC(N)=O)C(C)C)no1 | 49 µM |  |  |  |  | 
CC(C)C[C@H](NC(=O)[C@@H](NC(=O)[C@H](C)NC(=O)[C@H](CO)NC(=O)[C@@H](NC(=O)OCc1ccccc1)[C@@H](C)O)C(C)C)C(=O)N[C@H](C#N)CCC(N)=O | 39 µM |  |  |  |  | 
CC(C)C[C@H](NC(=O)[C@@H](NC(=O)[C@H](C)NC(=O)OCc1ccccc1)C(C)C)C(=O)N[C@H](C#N)CCC(N)=O |  | 1300 nM | 1300 nM | 1300 nM | inactive | 1300 nM
